# Active and inactive are the calls of the source. The rule behind the calls is not given here.
# Experiments:
# [1] = system: Mus musculus; assay: Anticonvulsant activity in albino Carworth Farms No.1 mouse assessed as protection against 6-Hz electroshock-induced seizures at 100 mg/kg, ip after 0.5 hrs; assay type: functional, organism-based
# How it was run: (§1)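 Carworth Farms No.1 albino mice were dosed i.p. at 100 mg/kg (0.5% methylcellulose solution or suspension). 6-Hz seizures were induced at 32 mA at 0.25, 0.5, 1.0, 2.0 and 4 h after injection. Results are given as animals protected / animals tested.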
# [2] = system: Mus musculus; assay: Neurotoxicity in albino Carworth Farms No.1 mouse at 30 mg/kg, ip after 4 hrs by rotarod test; assay type: toxicity, organism-based; details: in vivo
# How it was run: (§2)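 Mice (albino Carworth Farms No.1) were dosed i.p. at 30, 100 or 300 mg/kg in 0.5% methylcellulose. They were tested 0.5 and 4 h later on a 1-inch knurled rod rotating at 6 rpm. Neurotoxicity was scored if a mouse could not stay on the rod for at least 1 min in each of three trials. Results are given as animals toxic/animals tested, with deaths noted.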
# [3] = system: Mus musculus; assay: Anticonvulsant activity in albino Carworth Farms No.1 mouse assessed as protection against 6-Hz electroshock-induced seizures at 100 mg/kg, ip after 1 hr; assay type: functional, organism-based; how it was run: as §1
# [4] = system: Mus musculus; assay: Anticonvulsant activity in albino Carworth Farms No.1 mouse assessed as protection against subcutaneous dosed pentetrazol-induced seizures at 100 mg/kg, ip after 0.5 hrs; assay type: functional, organism-based
# How it was run: (§3)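 Mouse i.p. screen in Carworth Farms No.1 albino mice at 30, 100 or 300 mg/kg in 0.5% methylcellulose. Testing was at 0.5 and 4 h after injection, by maximal electroshock or by subcutaneous pentetrazol challenge. Scoring was number protected / number used.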
# [5] = Lipophilicity of the compound at 1 mg/ml by RT-TLC analysis relative to 0% methanol; assay type: physicochemical; details: methanol/water
# How it was run: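 Reversed-phase TLC used methanol–water mobile phases of 95–65% methanol. Compounds were applied from 1 mg/mL methanol solutions after 1 h chamber saturation, with UV detection. RM = log(1/Rf − 1) was calculated at each methanol level and extrapolated linearly (RM = RM0 + bC) to 0% methanol to give RM0.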
# [6] = system: Mus musculus; assay: Anticonvulsant activity in albino Carworth Farms No.1 mouse assessed as protection against subcutaneous dosed pentetrazol-induced seizures at 100 mg/kg, ip after 4 hrs; assay type: functional, organism-based; how it was run: as §3
# [7] = Lipophilicity of the compound using 90% methanol in water at 1 mg/ml by RT-TLC analysis; assay type: physicochemical; details: buffer
# How it was run: (§4)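 Reversed-phase TLC with a methanol–water mobile phase at the stated methanol content (v/v). Compounds were spotted from 1 mg/mL methanol solutions after 1 h chamber saturation and located under UV light. Rf was measured and RM = log(1/Rf − 1) calculated.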
# [8] = system: Mus musculus; assay: Anticonvulsant activity in albino Carworth Farms No.1 mouse assessed as protection against maximal electroshock-induced seizures at 100 mg/kg, ip after 4 hrs; assay type: functional, organism-based; how it was run: as §3
# [9] = Lipophilicity of the compound using 85% methanol in water at 1 mg/ml by RT-TLC analysis; assay type: physicochemical; details: buffer; how it was run: as §4
# [10] = Lipophilicity of the compound using 75% methanol in water at 1 mg/ml by RT-TLC analysis; assay type: physicochemical; details: buffer; how it was run: as §4
# [11] = system: Mus musculus; assay: Anticonvulsant activity in albino Carworth Farms No.1 mouse assessed as protection against 6-Hz electroshock-induced seizures at 100 mg/kg, ip after 0.25 hrs; assay type: functional, organism-based; how it was run: as §1
# [12] = Lipophilicity of the compound using 95% methanol in water at 1 mg/ml by RT-TLC analysis; assay type: physicochemical; details: buffer; how it was run: as §4
# [13] = system: Mus musculus; assay: Neurotoxicity in albino Carworth Farms No.1 mouse at 100 mg/kg, ip after 4 hrs by rotarod test; assay type: toxicity, organism-based; details: in vivo; how it was run: as §2
# [14] = system: Mus musculus; assay: Anticonvulsant activity in albino Carworth Farms No.1 mouse assessed as protection against maximal electroshock-induced seizures at 100 mg/kg, ip after 0.5 hrs; assay type: functional, organism-based; how it was run: as §3
# [15] = Lipophilicity of the compound using 65% methanol in water at 1 mg/ml by RT-TLC analysis; assay type: physicochemical; details: buffer; how it was run: as §4
# [16] = system: Mus musculus; assay: Neurotoxicity in albino Carworth Farms No.1 mouse at 100 mg/kg, ip after 0.5 hrs by rotarod test; assay type: toxicity, organism-based; details: in vivo; how it was run: as §2
# [17] = system: Mus musculus; assay: Neurotoxicity in albino Carworth Farms No.1 mouse at 300 mg/kg, ip after 4 hrs by rotarod test; assay type: toxicity, organism-based; details: in vivo; how it was run: as §2
# [18] = system: Mus musculus; assay: Anticonvulsant activity in albino Carworth Farms No.1 mouse assessed as protection against 6-Hz electroshock-induced seizures at 100 mg/kg, ip after 4 hrs; assay type: functional, organism-based; how it was run: as §1
# [19] = system: Mus musculus; assay: Anticonvulsant activity in albino Carworth Farms No.1 mouse assessed as protection against 6-Hz electroshock-induced seizures at 100 mg/kg, ip after 2 hrs; assay type: functional, organism-based; how it was run: as §1
# [20] = system: Mus musculus; assay: Anticonvulsant activity in ip dosed albino Carworth Farms No.1 mouse assessed as protection against subcutaneous dosed pentetrazol-induced seizures after 0.25 hrs; assay type: functional; details: Carworth Farms No.1, 0.25 h
# How it was run: (§5)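 Quantitative i.p. evaluation in Carworth Farms No.1 albino mice, with graded doses in 0.5% methylcellulose. MES, scPTZ or 6-Hz (32 mA) seizure tests were run at 0.25 h.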
# [21] = system: Rattus norvegicus; assay: Anticonvulsant activity in po dosed Sprague-Dawley rat assessed as protection against subcutaneous dosed pentetrazol-induced seizures after 0.5 hrs; assay type: functional
# How it was run: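 Sprague-Dawley rats received graded oral doses suspended or dissolved in 0.5% methylcellulose. Challenge was maximal electroshock or subcutaneous pentetrazol at the stated time after dosing.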
# [22] = Hepatotoxicity against human HepG2 cells assessed as cell viability at 25 uM after 24 hrs by MTT assay relative to control; assay type: toxicity, cell-based; details: read-out: Activity
# How it was run: (§6)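 HepG2 cells (EMEM, 10% FBS, 37 °C, 5% CO₂) were seeded at 1 × 10⁴ per well and cultured overnight. They were then exposed to increasing compound concentrations for 24 h. MTT reagent was added for 3 h and formazan crystals dissolved before reading. Data are mean ± SD of at least three independent experiments, relative to untreated control.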
# [23] = in vitro; details: human, HepG2 cells
# [24] = Hepatotoxicity against human HepG2 cells assessed as cell viability at 100 uM after 24 hrs by MTT assay relative to control
# [25] = in vitro; details: human, HepG2 cells; remark: listed apart in the source
# [26] = in vitro; details: human, HepG2 cells; remark: listed apart in the source
# [27] = Hepatotoxicity against human HepG2 cells assessed as cell viability at 10 uM after 24 hrs by MTT assay relative to control; assay type: toxicity, cell-based; details: read-out: Activity; how it was run: as §6
# [28] = in vitro; details: human, HepG2 cells; remark: listed apart in the source
# [29] = Hepatotoxicity against human HepG2 cells assessed as cell viability at 50 uM after 24 hrs by MTT assay relative to control
# [30] = system: Mus musculus; assay: Anticonvulsant activity in ip dosed albino Carworth Farms No.1 mouse assessed as protection against 6-Hz electroshock-induced seizures after 0.25 hrs; assay type: functional; details: Carworth Farms No.1, ip; how it was run: as §5
compound,measurement,setting,value
CC(NC(=O)/C=C/c1ccccc1)C(=O)NCN1CCCCC1 (racemic),Activity,[1],inactive
same,Activity,[2],Non-toxic
same,Activity,[3],inactive
same,Activity,[4],inactive
same,Rm,[5],1.758
same,Activity,[6],inactive
same,Rm,[7],-0.27
same,Activity,[8],inactive
same,Rm,[9],-0.02
same,Rm,[10],0.1
same,Activity,[11],inactive
same,Rm,[12],-0.39
same,Activity,[13],Non-toxic
same,Activity,[14],inactive
same,Rm,[15],0.5
same,Activity,[16],Non-toxic
same,Activity,[17],Non-toxic
same,Activity,[18],inactive
same,Activity,[19],inactive
NC(=O)N1c2ccccc2C=Cc2ccccc21 [CARBAMAZEPINE],ED50,[20],> 50 mg/kg
same,ED50,[21],> 250 mg/kg
COc1cccc2c1C(=O)c1c(O)c3c(c(O)c1C2=O)C[C@@](O)(C(=O)CO)C[C@@H]3O[C@H]1C[C@H](N)[C@H](O)[C@H](C)O1 [DOXORUBICIN],"viability at 24 h, 25 µM",[22],65.3%
same,"viability at 24 h, 50 µM",[23],75%
same,"viability at 24 h, 100 µM",[24],44.9%
same,"viability at 24 h, 10 µM",[25],91%
same,"viability at 24 h, 100 µM",[26],48%
same,"viability at 24 h, 10 µM",[27],77.4%
same,"viability at 24 h, 25 µM",[28],83%
same,"viability at 24 h, 50 µM",[29],51.6%
CCCC(CCC)C(=O)O [VALPROIC ACID],ED50,[20],220 mg/kg
same,ED50,[21],646 mg/kg
same,ED50,[30],126 mg/kg
